SENP6 inh = SENP6 protease inhibition | Q9GZR1 | Recombinant SENP6 catalytic domain, aminoluciferin luminescence | inhibition, % at 10 µM | 330,000 tested, 1.8% active;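 active = inhibition above about 50% at the single tested dose, limit read from the data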
Target sequence (Q9GZR1 628-1112 limits assumed): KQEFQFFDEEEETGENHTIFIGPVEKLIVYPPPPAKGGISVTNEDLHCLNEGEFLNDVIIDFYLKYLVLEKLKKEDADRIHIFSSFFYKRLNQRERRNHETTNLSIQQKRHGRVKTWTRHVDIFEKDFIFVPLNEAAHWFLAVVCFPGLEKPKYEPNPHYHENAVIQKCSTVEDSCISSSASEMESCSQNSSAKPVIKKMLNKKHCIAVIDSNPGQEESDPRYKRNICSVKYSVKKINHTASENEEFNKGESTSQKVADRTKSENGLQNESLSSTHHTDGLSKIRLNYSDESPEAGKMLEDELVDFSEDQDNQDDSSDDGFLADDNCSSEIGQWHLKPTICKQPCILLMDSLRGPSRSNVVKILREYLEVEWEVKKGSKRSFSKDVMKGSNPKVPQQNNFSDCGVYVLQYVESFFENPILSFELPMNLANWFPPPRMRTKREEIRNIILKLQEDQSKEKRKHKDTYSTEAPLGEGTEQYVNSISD
SENP8 block-1 = blocks the human protease SENP8; Q96LD8; purified SENP8, Z-RLRGG-aminoluciferin cleavage, luminescence; inhibition, % at 10 µM; 330,000 tested, 1.2% active; in the data active = inhibition above about 50%
SENP1 FRET inh = SENP1 (human) catalytic domain inhibition. recombinant SENP1 catalytic domain, CyPet-SUMO1-YPet FRET cleavage. Q9P0U3. 360,000 tested, 0.21% active. inhibition, % at 10 µM. AID 624204;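 active = inhibition at least 30% at 10 µM, raw YFP signal under a set limit, fluorescence ratio 0.5 to 1.5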
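System: Recombinant human SENP1 catalytic domain, His6-tagged | Incubation: Enzyme reaction for 50 min at room temperature, dark | Medium: Tris pH 8 with BME, BSA, NP40 and catalase | Also added: 25 nM SUMO1 FRET substrate | Compound: 10 µM single point, 0.5% DMSO | Measured by: FRET fluorescence in CFP and YFP emission channels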
SENP8 block-2 = blocks human SENP8 cleavage of Nedd8 substrate. Q96LD8. recombinant SENP8, Nedd8 substrate fluorescence. inhibition, % at 20 µM. 360,000 tested, 0.64% active; in the data active = inhibition mostly above about 40%, no sharp cut-off; inactive = mostly below about 27%
SENP7 block = inhibitors of human SENP7 protease | Q9BQF6 | recombinant SENP7, Z-RLRGG-aminoluciferin luminescence, 40 min | inhibition, % at 5 µM | 330,000 tested, 1.5% active | AID 434973;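 active = inhibition above about 50% at the single test dose, limit read from the data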
SENP8 conf = human SENP8 inhibition, confirmed; shares compounds with SENP7 block; Recombinant SENP8, Z-RLRGG-aminoluciferin luminescence, 60 min; inhibition, % at 12.5 µM; 6,200 tested, 40% active; AID 488912;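 active = mean inhibition across replicates above about 50%, limit read from the data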
SENP6 conf = confirmation of human SENP6 protease inhibitors | AID 488915 | inhibition, % at 12.5 µM | recombinant SENP6, Z-RLRGG-aminoluciferin luminescence | shares compounds with SENP7 block | 6,200 tested, 58% active
SENP7 conf = human SENP7 inhibition, confirmed | shares compounds with SENP7 block | recombinant SENP7, Z-RLRGG-aminoluciferin luminescence, 40 min | inhibition, % at 12.5 µM | 6,200 tested, 69% active
Casp3 select = selectivity test for SENP inhibitors: human caspase-3 inhibition; shares compounds with SENP7 block; purified caspase-3, Z-DEVD-aminoluciferin luminescence, 60 min; inhibition, % at 12.5 µM; 6,200 tested, 60% active; AID 488918;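 active = mean inhibition above about 50%, limit read from the data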
SENP luc ctr = counter-screen for SENP inhibitors: luminescence interference; inhibition, % at 12.5 µM; 6,200 tested, 39% active; AID 488919; Pre-incubated SENP8/Z-RLRGG-aminoluciferin, luciferase luminescence interference; shares compounds with SENP7 block;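 active = mean inhibition above about 50% when retested at one dose, limit read from the data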
Large screens that a line does not name were inactive (follow-up assays come after a bar, where shown). Most compounds without a hit are left out; they make up all but 2.5% or so of the library.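 The calls were made as follows, unless noted: active = mean inhibition above about 50% in the one-dose retest (limit read from the data); inactive = the rest.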

COc1ccc(-c2csc(NC(=O)c3cccs3)c2C(=O)O)cc1OC	SENP8 block-1 60.1 | SENP8 conf inactive | SENP6 conf 71.9 | SENP7 conf 89.8 | Casp3 select 74.7 | SENP luc ctr 75.8
NC(=O)C(NN=C(c1ccccc1)c1ccccc1)c1ccccc1 (stereo not given)	none (no result: SENP6 inh, SENP8 block-1, SENP7 block)
O=C(CNc1ccc(Br)cc1)NNC1=NCCC1	none
COc1ccc(C(=O)Nc2ccc3ncccc3c2)cc1	SENP6 inh 81.3, SENP8 block-1 79.3, SENP7 block 87.2 | SENP8 conf inactive | SENP6 conf 85.6 | SENP7 conf 97.5 | Casp3 select 89.2 | SENP luc ctr inactive
COC(=O)c1ccc(-c2nc3cc(Cl)c(N)cc3s2)cc1	SENP6 inh 63.1, SENP7 block 96.7 | SENP8 conf inactive | SENP6 conf inactive | SENP7 conf inactive | Casp3 select inactive | SENP luc ctr inactive
CCOc1cc2c(C#N)c(N3CCNCC3)nc(N)c2c(N)n1	SENP6 inh 88.3 | SENP8 conf inactive | SENP6 conf inactive | SENP7 conf inactive | Casp3 select inactive | SENP luc ctr inactive
Cc1cc(-c2nc3ccccc3o2)c2ccccc2n1	none
COc1ccc(NCc2nc3ccccc3n2CCOc2ccccc2)cc1	none
COc1ccc(C)c2sc(=NC(=O)c3ccccc3)n(C)c12	SENP7 block 99 | SENP8 conf inactive | SENP6 conf 78 | SENP7 conf 85 | Casp3 select 90 | SENP luc ctr inactive
Clc1ccc(-c2cn3cc(Br)ccc3n2)cc1Cl	SENP6 inh 63, SENP8 block-1 59 | SENP8 conf inactive | SENP6 conf inactive | SENP7 conf inactive | Casp3 select inactive | SENP luc ctr inactive
O=C(/C=C/c1ccc2c(c1)OCCCO2)c1ccccc1O	SENP6 inh 88, SENP8 block-1 81, SENP7 block 84 | SENP8 conf 91 | SENP6 conf 93 | SENP7 conf 92 | Casp3 select 57 | SENP luc ctr inactive
O=C(NCCc1cn2cccnc2n1)C1CCC(=O)N(Cc2ccccc2F)C1 (stereo not given)	none (no result: SENP6 inh, SENP8 block-1, SENP7 block)
CCc1nc2ccccc2n1Cc1ccc(OC)c(OC)c1	none
COc1ccc(CC(NC(C)=O)C(=O)NC2CCN(c3ncccc3[N+](=O)[O-])CC2)cc1 (stereo not given)	none
CCCCn1c(NC(=O)c2ccccc2Cl)c(C#N)c2nc3ccccc3nc21	SENP6 inh 96.0, SENP8 block-1 93.9, SENP7 block 70.2 | SENP8 conf 75.8 | SENP6 conf 89.7 | SENP7 conf 78.2 | Casp3 select inactive | SENP luc ctr inactive
CSc1ccc(CNC(=O)C2CCC(=O)N(CCc3cccc(F)c3)C2)cc1 (stereo not given)	none
CS(=O)(=O)N(Cc1ccc(Cl)cc1)c1ccc(C(=O)N/N=C/c2cc3ccccc3nc2Cl)cc1	none
O=S(=O)(NC1=NCCC1)c1cccc(NS(=O)(=O)c2ccc(OC(F)(F)F)cc2)c1	none
c1ccc(-c2noc(-c3cccc4ccccc34)n2)nc1	SENP6 inh 96, SENP8 block-1 89, SENP7 block 90 | SENP8 conf 93 | SENP6 conf 95 | SENP7 conf 101 | Casp3 select 90 | SENP luc ctr 94
NC(=O)c1nsc(C(=O)N(Cc2ccc(F)cc2)C(C(=O)NCC2CCCO2)c2ccc(O)cc2)c1N (stereo not given)	none
O=C(Nc1nnc(SCC(=O)N2CCCCC2)s1)c1ccccc1F	SENP6 inh 99.2 | SENP8 conf inactive | SENP6 conf inactive | SENP7 conf inactive | Casp3 select inactive | SENP luc ctr inactive
O=S(=O)(Nc1nc(-c2sccc2Cl)cs1)c1cc(Cl)ccc1Cl	SENP6 inh 74.4 | SENP8 conf inactive | SENP6 conf inactive | SENP7 conf inactive | Casp3 select inactive | SENP luc ctr inactive

Screens: PubChem BioAssay, Sanford-Burnham Center for Chemical Genomics
